What is called IC50 is the point on the concentration scale where inhibition reaches its midpoint. What is called inhibition is the change of the read-out against control, counted positive when it falls.

This is an account of results in ChEMBL document CHEMBL5661979, “Pharmacological inhibition of BMK1 suppresses tumor growth through promyelocytic leukemia protein” (Cancer Cell, 2010).

One assay concerns the target Ephrin type-A receptor 2 (Homo sapiens, UniProt P29317). Kind of assay: Inhibition of EphA2 in human HeLa cells lysate pre incubated for 15 mins followed by ATP acyl phosphate probe addition and measured after 10 mins by LC-MS/MS analysis. The assay is classed as subcellular.
Assay [1] has as its target Mitogen-activated protein kinase 1 (Homo sapiens, UniProt P28482). Kind of assay: Inhibition of ERK2 in human HeLa cells lysate pre incubated for 15 mins followed by ATP acyl phosphate probe addition and measured after 10 mins by LC-MS/MS analysis. It is filed as subcellular.
The target of assay [2] is T1, Rho-associated protein kinase (Homo sapiens, UniProt O75116+Q13464). Nature of the assay: Inhibition of ROCK1/2 in human HeLa cells lysate pre incubated for 15 mins followed by ATP acyl phosphate probe addition and measured after 10 mins by LC-MS/MS analysis. It is filed as subcellular.
Assay [3] has as its target Calcium/calmodulin-dependent protein kinase type II subunit delta (Homo sapiens, UniProt Q13557). Nature of the assay: Inhibition of CAMK2d in human HeLa cells lysate pre incubated for 15 mins followed by ADP acyl phosphate probe addition and measured after 10 mins by LC-MS/MS analysis. It is filed as subcellular. The method, boiled down:
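KiNativ-type profiling in HeLa lysate (5 mg/mL total protein). Lysate preincubated 15 min with inhibitor at 50, 10, 2, 0.8 or 0 μM, then ATP or ADP acylphosphate probe added (5 μM final) for 10 min. Reaction stopped with urea and analysed by targeted MS, using up to four fragment ions per kinase peptide-probe conjugate. % inhibition calculated against untreated lysate. Duplicate reactions.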

The target of assay [4] is Glycogen synthase kinase-3 beta (Homo sapiens, UniProt P49841). Nature of the assay: Inhibition of GSK3B isoform 2 in human HeLa cells lysate pre incubated for 15 mins followed by ADP acyl phosphate probe addition and measured after 10 mins by LC-MS/MS analysis. It is filed as subcellular.
Assay [5] has as its target Cyclin-dependent kinase 16 (Homo sapiens, UniProt Q00536). Nature of the assay: Inhibition of PCTAIRE1 in human HeLa cells lysate at 50 uM pre incubated for 15 mins followed by ADP acyl phosphate probe addition and measured after 10 mins by LC-MS/MS analysis relative to control. The assay is classed as subcellular. To be noted: time 25.0 min.
In assay [6] the target is T2, Dual specificity mitogen-activated protein kinase kinase 6 (Homo sapiens) (UniProt P52564).
T2 sequence (whole entry): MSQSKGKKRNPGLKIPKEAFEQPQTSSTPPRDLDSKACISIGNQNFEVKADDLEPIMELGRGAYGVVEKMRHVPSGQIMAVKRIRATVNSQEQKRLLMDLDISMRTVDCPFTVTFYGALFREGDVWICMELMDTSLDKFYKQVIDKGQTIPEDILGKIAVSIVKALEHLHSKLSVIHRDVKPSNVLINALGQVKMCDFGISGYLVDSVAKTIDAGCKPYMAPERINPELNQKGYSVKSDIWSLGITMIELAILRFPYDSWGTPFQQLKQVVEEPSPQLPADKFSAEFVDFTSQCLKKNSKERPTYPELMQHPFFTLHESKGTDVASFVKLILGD
Nature of the assay: Inhibition of MAP2K6 in human HeLa cells lysate at 50 uM pre incubated for 15 mins followed by ADP acyl phosphate probe addition and measured after 10 mins by LC-MS/MS analysis relative to control. It is filed as subcellular. To be noted: time 25.0 min.

For assay [7], the target named is Mitogen-activated protein kinase kinase kinase 2 (Homo sapiens) (UniProt Q9Y2U5). Kind of assay: Inhibition of MAP3K2 in human HeLa cells lysate at 50 uM pre incubated for 15 mins followed by ADP acyl phosphate probe addition and measured after 10 mins by LC-MS/MS analysis relative to control. To be noted: time 25.0 min. It is filed as subcellular.
In assay [8] the target is Serine/threonine-protein kinase Nek7 (Homo sapiens, UniProt Q8TDX7). Nature of the assay: Inhibition of NEK7 in human HeLa cells lysate at 50 uM pre incubated for 15 mins followed by ADP acyl phosphate probe addition and measured after 10 mins by LC-MS/MS analysis relative to control. It is filed as subcellular. The conditions noted are these: time 25.0 min.
For assay [9], the target named is Ribosomal protein S6 kinase alpha-1 (Homo sapiens, UniProt Q15418). Kind of assay: Inhibition of RSK1 domain 2 K2 site in human HeLa cells lysate at 10 uM pre incubated for 15 mins followed by ADP acyl phosphate probe addition and measured after 10 mins by LC-MS/MS analysis relative to control. It is filed as subcellular. To be noted: time 25.0 min.
Assay [10] has as its target T3, Phosphatidylinositol 5-phosphate 4-kinase type-2 alpha (Homo sapiens) (UniProt P48426).
T3 sequence (whole entry): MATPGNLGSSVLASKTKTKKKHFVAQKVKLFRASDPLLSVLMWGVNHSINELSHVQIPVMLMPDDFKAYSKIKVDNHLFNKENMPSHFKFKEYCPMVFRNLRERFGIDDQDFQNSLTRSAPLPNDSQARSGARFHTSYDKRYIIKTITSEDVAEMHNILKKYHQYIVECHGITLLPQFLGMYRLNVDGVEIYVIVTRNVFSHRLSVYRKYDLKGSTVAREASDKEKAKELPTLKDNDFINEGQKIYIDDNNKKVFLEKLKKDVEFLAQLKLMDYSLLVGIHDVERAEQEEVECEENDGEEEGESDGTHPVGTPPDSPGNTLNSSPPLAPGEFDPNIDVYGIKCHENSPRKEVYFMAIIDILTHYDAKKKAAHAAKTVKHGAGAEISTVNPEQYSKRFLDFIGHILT
Nature of the assay: Inhibition of PIP5K2A LIP site in human HeLa cells lysate at 2 uM pre incubated for 15 mins followed by ADP acyl phosphate probe addition and measured after 10 mins by LC-MS/MS analysis relative to control. The assay is classed as subcellular. To be noted: time 25.0 min.

Assay [11] is described as follows: Inhibition of MAP3K5/MAP3K6/MAP3K15 in human HeLa cells lysate at 2 uM pre incubated for 15 mins followed by ATP acyl phosphate probe addition and measured after 10 mins by LC-MS/MS analysis relative to control. The conditions noted are these: 25 min, condition cancer.
The target of assay [12] is T1, Rho-associated protein kinase. Nature of the assay: Inhibition of ROCK1/2 in human HeLa cells lysate at 2 uM pre incubated for 15 mins followed by ATP acyl phosphate probe addition and measured after 10 mins by LC-MS/MS analysis relative to control. The assay is classed as subcellular. The conditions noted are these: time 25.0 min.

Chain of Mitogen-activated protein kinase 1 (P28482 whole entry): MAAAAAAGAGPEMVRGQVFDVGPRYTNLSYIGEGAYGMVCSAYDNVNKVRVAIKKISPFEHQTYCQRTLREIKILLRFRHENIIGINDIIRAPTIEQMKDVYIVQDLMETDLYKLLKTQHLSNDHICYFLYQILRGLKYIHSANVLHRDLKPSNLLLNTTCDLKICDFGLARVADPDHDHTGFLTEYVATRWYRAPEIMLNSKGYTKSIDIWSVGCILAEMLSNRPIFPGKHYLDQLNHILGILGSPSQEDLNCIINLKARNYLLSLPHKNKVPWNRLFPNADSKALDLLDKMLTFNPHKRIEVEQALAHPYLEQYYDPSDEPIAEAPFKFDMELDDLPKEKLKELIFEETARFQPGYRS
Chain of Ribosomal protein S6 kinase alpha-1 (Q15418 whole entry, the tested form may be a part): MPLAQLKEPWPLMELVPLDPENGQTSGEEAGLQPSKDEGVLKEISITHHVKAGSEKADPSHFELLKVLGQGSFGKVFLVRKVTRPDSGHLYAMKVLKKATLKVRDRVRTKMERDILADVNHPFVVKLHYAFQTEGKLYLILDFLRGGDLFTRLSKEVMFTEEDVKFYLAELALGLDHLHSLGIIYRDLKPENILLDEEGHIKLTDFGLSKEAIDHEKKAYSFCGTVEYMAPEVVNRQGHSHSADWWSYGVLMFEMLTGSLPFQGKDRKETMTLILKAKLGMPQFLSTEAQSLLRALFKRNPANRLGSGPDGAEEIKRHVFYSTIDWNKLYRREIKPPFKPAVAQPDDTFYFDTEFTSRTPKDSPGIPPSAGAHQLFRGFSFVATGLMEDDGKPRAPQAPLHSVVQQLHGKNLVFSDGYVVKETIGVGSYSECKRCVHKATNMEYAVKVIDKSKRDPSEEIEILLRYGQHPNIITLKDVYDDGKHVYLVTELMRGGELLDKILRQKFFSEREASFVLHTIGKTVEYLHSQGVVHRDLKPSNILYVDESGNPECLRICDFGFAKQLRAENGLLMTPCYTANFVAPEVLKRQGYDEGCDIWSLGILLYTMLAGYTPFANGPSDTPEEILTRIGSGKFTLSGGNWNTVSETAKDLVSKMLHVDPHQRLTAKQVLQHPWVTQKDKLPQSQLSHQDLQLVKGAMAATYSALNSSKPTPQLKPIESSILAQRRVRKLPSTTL
Chain of Cyclin-dependent kinase 16 (Q00536 whole entry): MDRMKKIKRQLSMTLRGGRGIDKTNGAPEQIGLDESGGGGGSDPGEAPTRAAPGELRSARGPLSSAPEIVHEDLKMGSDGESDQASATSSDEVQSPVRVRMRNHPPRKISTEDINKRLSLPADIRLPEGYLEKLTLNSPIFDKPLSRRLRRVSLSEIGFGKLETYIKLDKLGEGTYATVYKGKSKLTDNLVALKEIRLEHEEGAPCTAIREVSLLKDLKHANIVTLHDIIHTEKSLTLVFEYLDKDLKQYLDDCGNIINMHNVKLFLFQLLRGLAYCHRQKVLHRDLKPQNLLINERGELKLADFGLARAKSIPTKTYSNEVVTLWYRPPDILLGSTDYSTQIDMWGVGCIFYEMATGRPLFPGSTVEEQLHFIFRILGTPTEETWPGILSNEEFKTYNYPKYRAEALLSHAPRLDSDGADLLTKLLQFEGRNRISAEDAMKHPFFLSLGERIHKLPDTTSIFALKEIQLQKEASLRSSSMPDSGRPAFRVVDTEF
Chain of Ephrin type-A receptor 2 (P29317 whole entry): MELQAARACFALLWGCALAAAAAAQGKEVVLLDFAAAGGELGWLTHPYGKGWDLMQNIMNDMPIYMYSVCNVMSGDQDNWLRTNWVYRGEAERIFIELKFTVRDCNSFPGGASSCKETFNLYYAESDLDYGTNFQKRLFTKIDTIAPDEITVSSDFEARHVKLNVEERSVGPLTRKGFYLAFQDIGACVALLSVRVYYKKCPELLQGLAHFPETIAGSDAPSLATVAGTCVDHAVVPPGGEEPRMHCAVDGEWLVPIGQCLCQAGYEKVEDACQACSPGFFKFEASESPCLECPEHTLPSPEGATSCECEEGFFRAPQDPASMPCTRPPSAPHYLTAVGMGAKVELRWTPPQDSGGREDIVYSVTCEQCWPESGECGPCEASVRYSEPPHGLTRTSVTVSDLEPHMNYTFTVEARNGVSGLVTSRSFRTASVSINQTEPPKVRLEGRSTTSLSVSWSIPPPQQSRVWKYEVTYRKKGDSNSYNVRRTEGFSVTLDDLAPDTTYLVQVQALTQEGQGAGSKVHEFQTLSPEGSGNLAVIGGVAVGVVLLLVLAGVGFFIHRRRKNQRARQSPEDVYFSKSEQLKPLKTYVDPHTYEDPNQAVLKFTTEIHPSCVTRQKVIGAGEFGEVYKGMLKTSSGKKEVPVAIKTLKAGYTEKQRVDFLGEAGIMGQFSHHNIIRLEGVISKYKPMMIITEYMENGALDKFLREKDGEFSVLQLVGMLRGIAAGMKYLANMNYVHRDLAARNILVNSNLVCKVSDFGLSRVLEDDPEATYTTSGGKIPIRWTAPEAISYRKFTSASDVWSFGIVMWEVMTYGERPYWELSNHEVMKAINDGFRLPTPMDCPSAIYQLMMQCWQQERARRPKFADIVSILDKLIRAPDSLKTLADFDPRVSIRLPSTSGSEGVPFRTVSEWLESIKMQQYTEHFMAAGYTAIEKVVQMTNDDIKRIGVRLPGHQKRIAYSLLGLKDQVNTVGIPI
Chain of Calcium/calmodulin-dependent protein kinase type II subunit delta (Q13557 whole entry, the tested form may be a part): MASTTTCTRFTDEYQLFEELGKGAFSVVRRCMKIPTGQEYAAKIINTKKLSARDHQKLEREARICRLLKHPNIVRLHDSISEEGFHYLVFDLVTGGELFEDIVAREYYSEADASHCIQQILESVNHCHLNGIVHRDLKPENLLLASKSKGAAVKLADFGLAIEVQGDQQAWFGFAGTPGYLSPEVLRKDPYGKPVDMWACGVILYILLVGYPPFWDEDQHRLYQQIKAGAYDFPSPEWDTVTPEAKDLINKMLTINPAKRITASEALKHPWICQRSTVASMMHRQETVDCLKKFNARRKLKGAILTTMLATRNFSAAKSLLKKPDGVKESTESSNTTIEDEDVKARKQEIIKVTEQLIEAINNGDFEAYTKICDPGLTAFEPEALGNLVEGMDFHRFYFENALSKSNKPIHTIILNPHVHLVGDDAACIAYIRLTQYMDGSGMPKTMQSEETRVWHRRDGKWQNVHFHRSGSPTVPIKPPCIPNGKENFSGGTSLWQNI
Chain of Glycogen synthase kinase-3 beta (P49841 whole entry, canonical isoform): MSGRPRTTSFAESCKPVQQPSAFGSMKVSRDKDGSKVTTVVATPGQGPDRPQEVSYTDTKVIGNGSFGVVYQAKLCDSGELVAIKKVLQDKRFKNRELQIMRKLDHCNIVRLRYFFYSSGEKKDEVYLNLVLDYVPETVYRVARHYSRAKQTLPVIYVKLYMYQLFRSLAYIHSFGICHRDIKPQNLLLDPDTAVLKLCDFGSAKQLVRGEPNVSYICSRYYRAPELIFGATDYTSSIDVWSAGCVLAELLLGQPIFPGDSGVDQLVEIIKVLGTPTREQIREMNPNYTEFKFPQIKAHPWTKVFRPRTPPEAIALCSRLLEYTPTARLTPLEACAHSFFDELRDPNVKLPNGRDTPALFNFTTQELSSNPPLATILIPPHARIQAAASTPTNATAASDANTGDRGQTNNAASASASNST
Chain of Serine/threonine-protein kinase Nek7 (Q8TDX7 whole entry, looked up, the tested form may be a part): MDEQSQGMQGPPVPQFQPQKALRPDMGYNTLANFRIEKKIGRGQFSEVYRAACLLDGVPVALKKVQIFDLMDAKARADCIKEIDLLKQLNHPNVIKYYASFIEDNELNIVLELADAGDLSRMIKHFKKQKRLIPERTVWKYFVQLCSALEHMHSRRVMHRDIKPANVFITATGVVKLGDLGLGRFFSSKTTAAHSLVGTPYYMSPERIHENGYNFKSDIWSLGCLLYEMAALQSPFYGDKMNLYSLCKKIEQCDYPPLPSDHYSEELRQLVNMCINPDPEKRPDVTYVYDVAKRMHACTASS
Chain of Mitogen-activated protein kinase kinase kinase 2 (Homo sapiens) (Q9Y2U5 whole entry): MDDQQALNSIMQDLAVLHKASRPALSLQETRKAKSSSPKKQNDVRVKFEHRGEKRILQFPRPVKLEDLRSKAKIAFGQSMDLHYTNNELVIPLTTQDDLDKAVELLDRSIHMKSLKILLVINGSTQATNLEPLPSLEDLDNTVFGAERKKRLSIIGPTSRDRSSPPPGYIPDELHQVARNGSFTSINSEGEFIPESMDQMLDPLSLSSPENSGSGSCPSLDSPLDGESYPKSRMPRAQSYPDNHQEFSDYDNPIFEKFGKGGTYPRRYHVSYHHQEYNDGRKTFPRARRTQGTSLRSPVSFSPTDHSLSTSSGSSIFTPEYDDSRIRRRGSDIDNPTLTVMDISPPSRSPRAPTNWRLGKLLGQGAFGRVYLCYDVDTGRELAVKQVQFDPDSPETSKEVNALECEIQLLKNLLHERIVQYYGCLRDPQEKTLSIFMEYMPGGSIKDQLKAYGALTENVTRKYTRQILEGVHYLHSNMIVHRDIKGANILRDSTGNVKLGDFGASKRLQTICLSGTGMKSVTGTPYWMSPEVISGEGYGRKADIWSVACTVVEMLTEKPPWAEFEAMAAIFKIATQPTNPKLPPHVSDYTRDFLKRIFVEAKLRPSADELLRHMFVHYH

For the compound `CCOc1cc(N2CCC(O)CC2)ccc1Nc1ncc2c(n1)N(C)c1ccccc1C(=O)N2C`, the IC50 (against Ephrin type-A receptor 2; in assay [1]; in assay [2]; in assay [3]; in assay [4]) was greater than 50 µM throughout. The inhibition in assay [5] was 11.3%; in assay [6], 9.1%; in assay [7] it was 3.7%; in assay [8], -2.3%; in assay [9] it was 5.4%; in assay [10], 5.5%. The inhibition in assay [12] was found to be 0.1%. Also, the inhibition at 2 µM in assay [11] was determined as 2%.
